This note sets out measurements from ChEMBL document CHEMBL1148844, “5-((1H-pyrazol-4-yl)methylene)-2-thioxothiazolidin-4-one inhibitors of ADAMTS-5” (Bioorg Med Chem Lett, 2007).

A value given as a limit tells only on which side of the number the result lay.

The target in the first test is T1, A disintegrin and metalloproteinase with thrombospondin motifs 5 (Homo sapiens) (UniProt Q9UNA0).
T1 sequence (whole entry): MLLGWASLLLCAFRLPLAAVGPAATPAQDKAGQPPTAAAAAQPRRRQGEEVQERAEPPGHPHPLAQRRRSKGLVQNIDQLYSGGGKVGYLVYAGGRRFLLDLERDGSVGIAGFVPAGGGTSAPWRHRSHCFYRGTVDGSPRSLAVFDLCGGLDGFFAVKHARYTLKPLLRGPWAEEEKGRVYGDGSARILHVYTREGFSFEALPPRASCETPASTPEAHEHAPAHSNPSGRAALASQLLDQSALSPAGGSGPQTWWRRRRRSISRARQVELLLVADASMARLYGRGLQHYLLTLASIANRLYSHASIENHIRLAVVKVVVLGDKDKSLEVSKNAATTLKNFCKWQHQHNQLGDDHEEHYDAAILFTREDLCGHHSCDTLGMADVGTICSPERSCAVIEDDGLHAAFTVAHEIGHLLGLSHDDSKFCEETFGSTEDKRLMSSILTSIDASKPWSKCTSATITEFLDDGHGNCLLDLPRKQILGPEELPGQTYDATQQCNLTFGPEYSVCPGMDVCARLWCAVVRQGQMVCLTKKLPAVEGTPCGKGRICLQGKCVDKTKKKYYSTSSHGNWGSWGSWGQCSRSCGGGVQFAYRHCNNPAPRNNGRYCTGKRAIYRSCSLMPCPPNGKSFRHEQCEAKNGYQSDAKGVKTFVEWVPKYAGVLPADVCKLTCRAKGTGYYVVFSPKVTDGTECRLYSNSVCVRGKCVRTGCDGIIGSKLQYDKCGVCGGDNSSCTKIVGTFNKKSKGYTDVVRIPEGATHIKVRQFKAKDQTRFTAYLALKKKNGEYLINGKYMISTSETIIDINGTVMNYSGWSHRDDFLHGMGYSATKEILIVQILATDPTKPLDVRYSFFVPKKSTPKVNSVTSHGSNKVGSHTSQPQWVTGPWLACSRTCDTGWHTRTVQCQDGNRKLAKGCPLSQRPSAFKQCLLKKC
Put plainly: Inhibition of ADAMTS5 at 20 uM by FRET assay. In short, it runs like this: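 Percent inhibition of aggrecanase-2 (ADAMTS-5) measured at a single 20 µM compound level. Reported values are means of two experiments, with standard deviations of ±10%.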
One may read the inhibition as the change of the read-out against control, counted positive when it falls. A low value points to little suppression. Turning to `Cn1nc(C(F)(F)F)c(/C=C2\SC(=S)NC2=O)c1SCc1ccccc1`, the inhibition amounted to 44%. Same read-out and setting: then `Cn1nc(C(F)(F)F)c(/C=C2\SC(=S)NC2=O)c1Sc1ccc(Cl)cc1`, with 47%; and `Cn1nc(C(F)(F)F)c(/C=C2\SC(=S)NC2=O)c1SCc1cccs1`, with 40%; and `CN1CCN(c2c(CC3SC(=S)NC3=O)c(C(F)(F)F)nn2-c2ccccc2)CC1` (stereo unspecified), with less than 40%. Compound `CN1CCN(c2c(/C=C3\SC(=S)NC3=O)c(C(F)(F)F)nn2-c2ccccc2)CC1` had an inhibition of 45%. With `COc1ccc(CSc2c(/C=C3\SC(=S)NC3=O)c(C(F)(F)F)nn2C)cc1`, the inhibition amounted to 53%. Still for that read-out and setting: under `O=C1NC(=S)S/C1=C\c1c(C(F)(F)F)nn(-c2ccccc2)c1SCc1ccco1` stands 42%; under `COc1ccc(CCOc2c(/C=C3\SC(=S)NC3=O)c(C(F)(F)F)nn2-c2ccccc2)cc1`, 31%; under `O=C1NC(=S)SC1Cc1c(C(F)(F)F)nn(-c2ccccc2)c1SCc1ccco1` (stereo unspecified), 42%. On the same count and under the same terms, then `Cn1nc(C(F)(F)F)c(/C=C2\SC(=S)NC2=O)c1Sc1ccccc1`, with 28%.

The target of another test is T2, A disintegrin and metalloproteinase with thrombospondin motifs 5 (Homo sapiens, UniProt Q9UNA0).
T2 sequence (Q9UNA0 whole entry): T1 sequence (whole entry)
Briefly: Inhibition of ADAMTS5 by FRET assay. In short, it runs like this: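 Aggrecanase-2 (ADAMTS-5) inhibition reported as IC50 in µM. Values are means of two independent experiments, with standard deviations of ±10%.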
A word on the IC50: it is the point on the concentration scale where inhibition reaches its midpoint. Read a low IC50 as greater potency in that assay. The compound `Cn1nc(C(F)(F)F)c(/C=C2\SC(=S)NC2=O)c1SCc1ccc(Cl)cc1` showed an IC50 of 1.1 µM.

In the case of `O=C1NC(=S)S/C1=C\c1c(C(F)(F)F)nn(C2CCCCC2)c1SCc1ccc(Cl)cc1`, the IC50 was found to be 4.2 µM. This IC50 is about 3.8-fold higher than that of the compound before.

Compound `Cn1nc(-c2ccccc2)c(/C=C2\SC(=S)NC2=O)c1SCc1ccco1` showed an IC50 of 14.1 µM. In turn, `O=C1NC(=S)S/C1=C\c1c(-c2ccccc2)nn(-c2ccccc2)c1SCc1cccs1` returned a half-maximal inhibitory concentration (IC50) of 3.7 µM.

`Cn1nc(C(F)(F)F)c(/C=C2\SC(=S)NC2=O)c1SCc1ccccc1Cl` gave an IC50 of 23.2 µM.

On to `Cn1nc(C(F)(F)F)c(/C=C2\SC(=S)NC2=O)c1SCc1ccc(C(C)(C)C)cc1`, for which the IC50 was found to be 2.2 µM.

With `O=C1NC(=S)S/C1=C\c1c(C(F)(F)F)nn(-c2ccccc2)c1OCCc1cccs1`, 9.1 µM corresponded to half-maximal inhibition (IC50).

The compound `O=C1NC(=S)S/C1=C\c1c(-c2ccccc2)nn(C2CCCCC2)c1SCc1ccco1` gave a concentration for half-maximal inhibition (IC50) of 4.6 µM.

With `O=C1NC(=S)S/C1=C\c1c(C(F)(F)F)nn(-c2ccccc2)c1SCc1ccccc1`, it took 16.9 µM to reach half-maximal inhibition (IC50). Against the preceding compound, the IC50 is about 3.7-fold higher. Same read-out and setting: then `O=C1NC(=S)S/C1=C\c1c(C(F)(F)F)nn(-c2ccccc2)c1SCc1ccc(Cl)cc1`, with 2.5 µM; and `Cc1ccc(Sc2c(/C=C3\SC(=S)NC3=O)c(-c3ccccc3)nn2C)cc1`, with 8.3 µM; and `Cn1nc(C(F)(F)F)c(/C=C2\SC(=S)NC2=O)c1N1CCN(c2ccc(Cl)cc2)CC1`, with 9 µM.

With `CN1CCN(c2c(/C=C3\SC(=S)NC3=O)c(-c3ccccc3)nn2-c2ccccc2)CC1`, inhibition was half-maximal at 4.6 µM (IC50). This IC50 is about 2-fold lower than that of the compound before. Consider `O=C1NC(=S)SC1Cc1c(C(F)(F)F)nn(-c2ccccc2)c1SCc1ccc(Cl)cc1` (stereo unspecified), for which the half-inhibitory concentration (IC50) was determined as 5.8 µM.

`O=C1NC(=S)S/C1=C\c1c(C(F)(F)F)nn(C2CCCCC2)c1N1CCN(c2ncccn2)CC1` gave an IC50 of 11.7 µM.

Consider `O=C1NC(=S)S/C1=C\c1c(-c2ccccc2)nn(-c2ccccc2)c1SCc1ccco1`, for which half-maximal inhibition (IC50) required 6.7 µM. Compared with the last compound, the IC50 is about 1.7-fold lower. Regarding `O=C1NC(=S)S/C1=C\c1c(-c2ccccc2)nn(C2CCCCC2)c1N1CCN(c2ncccn2)CC1`, the IC50 came to 8 µM. The IC50 values of the last two compounds are within 1.5-fold of each other.

Compound `O=C1NC(=S)S/C1=C\c1c(C(F)(F)F)nn(-c2ccccc2)c1OCCc1ccc(Cl)cc1` gave an IC50 of 4.2 µM. With `O=C1NC(=S)S/C1=C\c1c(C(F)(F)F)nn(-c2ccccc2)c1N1CCN(c2ccc(Cl)cc2)CC1`, inhibition was half-maximal at 2.1 µM (IC50). Compared with the last compound, the IC50 is about 2-fold lower.

In turn, `O=C1NC(=S)S/C1=C\c1c(C(F)(F)F)nn(-c2ccccc2)c1OCCc1ccc(F)cc1` showed a 50% inhibitory concentration (IC50) of 7.1 µM.

In a further test the target is T3, A disintegrin and metalloproteinase with thrombospondin motifs 4 (Homo sapiens, UniProt O75173).
T3 sequence (O75173 whole entry): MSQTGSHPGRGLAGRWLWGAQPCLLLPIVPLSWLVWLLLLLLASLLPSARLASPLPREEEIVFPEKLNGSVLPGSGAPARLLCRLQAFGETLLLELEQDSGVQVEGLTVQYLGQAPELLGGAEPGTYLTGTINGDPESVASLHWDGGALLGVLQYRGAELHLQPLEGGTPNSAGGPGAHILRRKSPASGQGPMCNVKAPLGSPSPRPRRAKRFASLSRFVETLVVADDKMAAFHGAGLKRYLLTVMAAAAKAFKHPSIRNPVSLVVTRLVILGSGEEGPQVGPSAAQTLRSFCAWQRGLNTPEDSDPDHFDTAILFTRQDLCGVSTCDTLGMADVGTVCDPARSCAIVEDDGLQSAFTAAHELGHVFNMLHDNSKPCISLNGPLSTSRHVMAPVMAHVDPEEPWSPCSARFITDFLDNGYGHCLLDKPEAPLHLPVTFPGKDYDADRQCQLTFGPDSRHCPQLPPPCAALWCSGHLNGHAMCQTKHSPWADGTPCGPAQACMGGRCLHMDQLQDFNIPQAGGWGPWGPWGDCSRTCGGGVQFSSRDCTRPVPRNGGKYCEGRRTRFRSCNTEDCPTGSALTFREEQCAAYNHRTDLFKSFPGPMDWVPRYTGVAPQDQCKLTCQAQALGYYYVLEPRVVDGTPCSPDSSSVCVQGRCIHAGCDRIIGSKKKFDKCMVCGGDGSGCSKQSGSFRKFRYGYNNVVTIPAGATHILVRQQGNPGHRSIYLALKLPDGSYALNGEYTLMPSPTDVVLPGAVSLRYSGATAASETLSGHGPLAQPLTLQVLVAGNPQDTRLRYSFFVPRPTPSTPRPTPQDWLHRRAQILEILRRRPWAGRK
Put plainly: Inhibition of ADAMTS4 by FRET assay.
The compound `Cn1nc(C(F)(F)F)c(/C=C2\SC(=S)NC2=O)c1SCc1ccc(C(C)(C)C)cc1` displayed an IC50 of 7.5 µM.
